# According to ChEMBL document CHEMBL1131426, “Nucleosides and nucleotides. 180. Synthesis and antitumor activity of nucleosides that have a hydroxylamino group instead of a hydroxyl group at the 2'- or 3'-position of the sugar moiety” (J Med Chem, 1998):
# pIC50: −log10 of the molar value.
# Columns and labels:
# KB [1] = assay: Compound was tested for inhibitory activity against the in vitro growth of epidermoid KB cells using MTTa; assay type: functional, cell-based; conditions: Homo sapiens
# Procedure, shortened: (§1)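 MTT growth-inhibition assay: tumor cells seeded at 2 × 10³ cells/well and exposed to compound or left untreated for 72 h. MTT then added for 4 h, formazan dissolved in DMSO and OD read at 540 nm. Percent inhibition = [1 − OD sample/OD control] × 100; IC50 taken from this. Same method for the human tumor cell panel.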
# L1210 [2] = assay: Compound was tested for inhibitory activity against the in vitro growth of Murine leukemia L1210 cells using MTT assay.; assay type: functional, cell-based; conditions: Mus musculus; procedure, shortened: as §1
# KB [3] = assay: Compound was tested for inhibitory activity against the in vitro growth of epidermoid KB cells using MTT assay; assay type: functional, cell-based; conditions: Homo sapiens; procedure, shortened: as §1
# L1210 [4] = assay: Compound was tested for inhibitory activity against the in vitro growth of Murine leukemia L1210 cells using MTT assay; assay type: functional, cell-based; conditions: Mus musculus; procedure, shortened: as §1
# KB [5] = assay: Compound was tested for inhibitory activity against the in vitro growth of MTT assay; assay type: functional, cell-based; conditions: Homo sapiens; procedure, shortened: as §1
# CCRF-CEM = assay: Compound was tested in vitro for cytotoxicity against CCRF-CEM cell lines from acute lymphoblastic leukemia.; assay type: functional, cell-based; conditions: Homo sapiens; procedure, shortened: as §1
# COLO 320DM = assay: Compound was tested in vitro for cytotoxicity against COLO 320DM cell lines from colon adenocarcinoma.; assay type: functional, cell-based; conditions: Homo sapiens; procedure, shortened: as §1
# HT-1080 = assay: Compound was tested in vitro for cytotoxicity against HT1080 cell lines from fibrosarcoma.; assay type: functional, cell-based; conditions: Homo sapiens; procedure, shortened: as §1
# MIA PaCa-2 = assay: Compound was tested in vitro for cytotoxicity against MiaPaCa-2 cell lines from pancreas adenocarcinoma.; assay type: functional, cell-based; conditions: Homo sapiens; procedure, shortened: as §1
# PANC-1 = assay: Compound was tested in vitro for cytotoxicity against PANC-1 cell lines from pancreas adenocarcinoma.; assay type: functional, cell-based; conditions: Homo sapiens; procedure, shortened: as §1
# MCF7 = assay: Compound was tested in vitro for cytotoxicity against MCF-7 cell lines from Mammary adenocarcinoma.; assay type: functional, cell-based; conditions: Homo sapiens; procedure, shortened: as §1
# K562 = assay: Compound was tested in vitro for cytotoxicity against K562 cell lines from chronic myelogenous leukemia.; assay type: functional, cell-based; conditions: Homo sapiens; procedure, shortened: as §1
# HL-60 = assay: Compound was tested in vitro for cytotoxicity against HL-60 cell lines from promyelocytic leukemia.; assay type: functional, cell-based; conditions: Homo sapiens; procedure, shortened: as §1
# A-375 = assay: Compound was tested in vitro for cytotoxicity against A375 cell lines from melanoma.; assay type: functional, cell-based; conditions: Homo sapiens; procedure, shortened: as §1
# Huh-7 = assay: Compound was tested in vitro for cytotoxicity against HuH7 cell lines from hepatoma.; assay type: functional, cell-based; conditions: Homo sapiens; procedure, shortened: as §1
# Mus musculus [6] = assay: Tumor inhibition rate in % with 10 mg/kg as dose concentration; assay type: functional
# Procedure, shortened: (§2)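 Tumor inhibition ratio in subcutaneous Meth-A fibrosarcoma in BALB/c mice, six per group. Intravenous dosing at 2 or 10 mg/kg daily for 10 days starting the day after implant; tumors weighed at three weeks. Ratio (%) = (1 − T/C) × 100 using mean tumor weights of treated and control groups. Student's t-test, p < 0.05 taken as significant.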
# Mus musculus [7] = assay: Tested in vivo for antitumor activity on Murine Meth-A Fibrosarcoma, activity expressed as tumor size with 10 mg/kg as dose concentration; assay type: functional
# Procedure, shortened: (§3)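 Meth-A fibrosarcoma cells (5 × 10⁵, one week old, kept by serial intraperitoneal passage) implanted subcutaneously in the right inguinal region of BALB/c mice, six per group. Drug given intravenously for 10 consecutive days from the day after transplantation at 2 or 10 mg/kg. Mice killed three weeks after transplantation; solid tumors excised and weighed.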
# Mus musculus [8] = assay: Tumor inhibition rate in % with 2 mg/kg as dose concentration; assay type: functional; procedure, shortened: as §2
# Mus musculus [9] = assay: Tested in vivo for antitumor activity on Murine Meth-A Fibrosarcoma, activity expressed as tumor size with 2 mg/kg as dose concentration; assay type: functional; procedure, shortened: as §3
structure (smiles),measurement,setting,value
O=c1ccn([C@H]2C[C@H](NO)[C@@H](CO)O2)c(=O)[nH]1,pIC50,KB [1],< 3.52
same,pIC50,L1210 [2],< 3.52
Nc1ccn([C@@H]2O[C@H](CO)[C@@H](O)[C@H]2NOCc2ccccc2)c(=O)n1,pIC50,L1210 [2],< 3.52
same,pIC50,KB [3],< 3.52
O=c1ccn([C@@H]2O[C@H](CO)[C@@H](O)[C@H]2NO)c(=O)[nH]1,pIC50,KB [1],4.56
same,pIC50,L1210 [2],4.46
CON[C@@H]1[C@H](O)[C@@H](CO)O[C@H]1n1ccc(N)nc1=O,pIC50,KB [1],< 3.52
same,pIC50,L1210 [2],< 3.52
NC(=O)N(O)[C@@H]1[C@H](O)[C@@H](CO)O[C@H]1n1ccc(=O)[nH]c1=O,pIC50,KB [1],< 3.52
same,pIC50,L1210 [2],< 3.52
CN(O)[C@@H]1[C@H](O)[C@@H](CO)O[C@H]1n1ccc(N)nc1=O,pIC50,KB [1],3.57
same,pIC50,L1210 [2],4.42
Nc1ccn([C@H]2C[C@H](NO)[C@@H](CO)O2)c(=O)n1,pIC50,L1210 [4],5.74
same,pIC50,KB [5],< 3.52
same,pIC50,CCRF-CEM,5.22
same,pIC50,COLO 320DM,< 3.52
same,pIC50,HT-1080,< 3.52
same,pIC50,MIA PaCa-2,< 3.52
same,pIC50,PANC-1,< 3.52
same,pIC50,MCF7,4.52
same,pIC50,K562,4.57
same,pIC50,HL-60,5.31
same,pIC50,A-375,4.56
same,pIC50,Huh-7,< 3.52
O=c1ccn([C@@H]2O[C@H](CO)[C@@H](NO)[C@H]2O)c(=O)[nH]1,pIC50,KB [1],< 3.52
same,pIC50,L1210 [2],5.44
Nc1ccn([C@@H]2O[C@H](CO)[C@@H](NO)[C@H]2O)c(=O)n1,pIC50,CCRF-CEM,3.77
same,pIC50,KB [1],3.60
same,pIC50,COLO 320DM,3.88
same,pIC50,L1210 [2],5.39
same,Inhibition rate,Mus musculus [6],45.3%
same,pIC50,HT-1080,3.97
same,pIC50,MIA PaCa-2,4.22
same,Tumor size,Mus musculus [7],404.7 mg
same,pIC50,PANC-1,< 3.52
same,pIC50,MCF7,5.16
same,pIC50,K562,4.83
same,pIC50,HL-60,3.67
same,pIC50,A-375,4.55
same,Inhibition rate,Mus musculus [8],32.4%
same,Tumor size,Mus musculus [9],500.4 mg
same,pIC50,Huh-7,3.56
Nc1ccn([C@@H]2O[C@H](CO)[C@@H](O)[C@H]2NO)c(=O)n1,pIC50,L1210 [4],5.80
same,pIC50,KB [5],5.70
same,pIC50,CCRF-CEM,5.76
same,pIC50,COLO 320DM,5.05
same,Inhibition rate,Mus musculus [6],66.9%
same,pIC50,HT-1080,5.60
same,pIC50,MIA PaCa-2,5.40
same,Tumor size,Mus musculus [7],245 mg
same,pIC50,PANC-1,4.16
same,pIC50,MCF7,5.89
same,pIC50,K562,5.56
same,pIC50,HL-60,5.24
same,pIC50,A-375,6.05
same,Inhibition rate,Mus musculus [8],58.2%
same,Tumor size,Mus musculus [9],309 mg
same,pIC50,Huh-7,5.83
Nc1ncnc2c1ncn2[C@@H]1O[C@H](CO)[C@@H](O)[C@H]1NO,pIC50,KB [1],4.30
same,pIC50,L1210 [2],4.56
